Compound activity as filed in PubChem.
Rad51 HR inh: blocks human Rad51 in homologous recombination; 200,000 tested, 0.085% active; hRad51 DNA strand exchange, fluorescence dequenching; inhibition, % at 10 µM; AID 1385;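 active = inhibition above 40% at the single screening dose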;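 note: 0% = DMSO control wells and 100% = blanks with heterologous ssDNA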
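material = hRad51 filaments on single-stranded DNA | timing = filaments 15 min 37 °C, then compound 30 min | signal = FRET fluorescence dequenching, excitation 485 nm, emission 520 nm | benchmarks = control wells and blank wells on each plate | evaluation = percent inhibition relative to plate controls and blanks | compound = 10 µM final, single point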
PMI act hi M6P: increases human PMI activity with near-saturating mannose 6-phosphate; P34949; 190,000 tested, 0.34% active; activation factor at 20 µM; AID 1216; coupled PMI enzyme assay, resazurin fluorescence, 20 min; active compounds read high; 1 = untreated enzyme, 0 = substrate-free blank;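 active = activation factor of 2 or more at 20 µM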
Target sequence (P34949 whole entry, looked up): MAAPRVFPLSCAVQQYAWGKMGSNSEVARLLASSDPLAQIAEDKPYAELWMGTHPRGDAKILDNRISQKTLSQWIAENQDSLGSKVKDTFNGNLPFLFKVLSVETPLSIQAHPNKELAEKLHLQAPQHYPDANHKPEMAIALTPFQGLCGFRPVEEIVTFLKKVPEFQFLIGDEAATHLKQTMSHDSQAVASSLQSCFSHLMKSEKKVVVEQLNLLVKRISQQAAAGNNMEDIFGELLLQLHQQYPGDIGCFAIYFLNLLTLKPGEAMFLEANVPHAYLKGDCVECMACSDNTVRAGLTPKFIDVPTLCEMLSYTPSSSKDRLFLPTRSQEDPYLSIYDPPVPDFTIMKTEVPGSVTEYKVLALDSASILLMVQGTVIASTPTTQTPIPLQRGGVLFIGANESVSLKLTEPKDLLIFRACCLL
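Test system: human phosphomannose isomerase with PGI, G6PDH, diaphorase coupling enzymes / Doses: 20 µM compound, 1% DMSO / Times: enzyme reaction with compound 20 min at room temperature / Measured by: Diaphorase-driven resazurin-to-resorufin fluorescence, excitation 544, emission 590 nm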
PMI act: phosphomannose isomerase (human) activation. P34949. purified human PMI, coupled resazurin fluorescence, 20 min; active compounds read high; 1 = vehicle control, 0 substrate-free wells. activation factor at 20 µM. 190,000 tested, 0.005% active. AID 1214;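 active = activation factor of 2 or more at 20 µM, relative to plate controls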
Calpain2 inh: blocks pig calpain II enzyme activity; AID 1236; purified calpain II, fluorogenic peptide substrate, 30 min; inhibition, % at 16 µM; 220,000 tested, 0.37% active;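 active = inhibition above about 50%, limit read from the data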
WT yeast gro inh: growth inhibition of WT yeast, mitochondrial fusion screen | inhibition, % at 10 µM | AID 1362 | mitochondrial fusion phenotypic screen, WT strain | 190,000 tested, 2.1% active; in the data active = inhibition above about 58%; tested in S. cerevisiae
Lmaj promast: inhibitors of Leishmania major promastigote growth | Leishmania major promastigotes, resazurin fluorescence viability | inhibition, % at 10 µM | 200,000 tested, 9% active | AID 1063; in the data active = inhibition above about 50%;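 note: promastigotes grown with compound for 44 hours at 28 °C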
* marks the source's active call; other numbers are inactive results. The list is not random: actives were taken first. Their share in the collection is about 9.8%.

Results for Cc1cc(Nc2ccccc2)c2c([N+](=O)[O-])cc(C)c(C)c2n1 ?
Rad51 HR inh: 2; PMI act hi M6P: 0.9; PMI act: 1; Calpain2 inh: 19; WT yeast gro inh: 76*; Lmaj promast: -2

How did COc1ccc2c(c1)CCCC21NC(=O)N(CC(=O)NC(=O)NCc2ccccc2)C1=O (stereo not drawn) do in these assays?
Rad51 HR inh: 3; PMI act hi M6P: 1; PMI act: 1; Calpain2 inh: -5; WT yeast gro inh: 22; Lmaj promast: 0

Results for CCS(=O)(=O)CCSc1nc2ccccc2o1 ?
Rad51 HR inh: -7; PMI act hi M6P: 1; PMI act: 1; Calpain2 inh: -10; WT yeast gro inh: -5; Lmaj promast: -2

How did N#CCCN(C(=O)COC(=O)C1CCN(S(=O)(=O)c2cccs2)CC1)c1ccccc1 do in these assays?
PMI act hi M6P: 1.1; PMI act: 1; Calpain2 inh: 22; WT yeast gro inh: -7; Lmaj promast: -1

How did C(=N\Nc1nc(N2CCOCC2)nc(N2CCOCC2)n1)/c1ccco1 do in these assays?
Rad51 HR inh: -3; Calpain2 inh: 16; WT yeast gro inh: 19; Lmaj promast: -5

Results for CCn1ncc([N+](=O)[O-])c1C(=O)Nc1cc(C)on1 ?
PMI act hi M6P: 0.9; PMI act: 0.9; Calpain2 inh: 12; WT yeast gro inh: -6; Lmaj promast: 92*

How did Cc1ccc(OCc2ccc(C(=O)NCc3cccnc3)cc2)cc1C do in these assays?
Rad51 HR inh: -3; PMI act hi M6P: 0.9; PMI act: 1; Calpain2 inh: 16; WT yeast gro inh: 6; Lmaj promast: 11

Results for CC(NC(=O)CSc1nc2ccc(N)cc2s1)c1ccccc1 (stereo not drawn) ?
Rad51 HR inh: 38; PMI act hi M6P: 0.7; PMI act: 1; Calpain2 inh: -33; WT yeast gro inh: -29; Lmaj promast: 12

What do the screens show for `COc1ccc2[nH]c3c(=S)nc[nH]c3c2c1`?
Rad51 HR inh: 6; PMI act hi M6P: 2.6*; PMI act: 1.8; Calpain2 inh: -46; WT yeast gro inh: -7; Lmaj promast: -1

What do the screens show for `CN(C)c1cccc2c1c(NC(=O)c1ccc(Cl)cc1)nn2C`?
Rad51 HR inh: 4; Calpain2 inh: -3

Results for O=C(NC(=S)Nc1nc(-c2ccc(Br)cc2)cs1)c1cccnc1 ?
Rad51 HR inh: -1; PMI act hi M6P: 2.5*; PMI act: 1.5; Calpain2 inh: -4; WT yeast gro inh: 12; Lmaj promast: -3

How did COC(=O)c1ccccc1NC(=O)/C=C/c1ccco1 do in these assays?
Rad51 HR inh: 10; PMI act hi M6P: 1.1; PMI act: 0.9; Calpain2 inh: -6; WT yeast gro inh: 8; Lmaj promast: -7

How did Cc1nc([N+](=O)[O-])c(Sc2nc3ccccc3[nH]2)n1Cc1ccccc1 do in these assays?
Rad51 HR inh: 0; PMI act hi M6P: 0.9; PMI act: 0.9; Calpain2 inh: 16; WT yeast gro inh: 5; Lmaj promast: 99*

What do the screens show for `O=c1[nH]c(-c2ccccn2)nc2sc(-c3ccccc3)cc12`?
Rad51 HR inh: 11; PMI act hi M6P: 0.8; PMI act: 0.5; Calpain2 inh: inactive; WT yeast gro inh: 76*; Lmaj promast: 100*

What do the screens show for `CCOCCCNC(=S)N1CCC(NC(=O)c2ccco2)CC1`?
PMI act hi M6P: 1.1; PMI act: 1.1; Calpain2 inh: -6; WT yeast gro inh: -4; Lmaj promast: -4

What do the screens show for `CCCc1c(C)nc2ccccc2c1SCCC#N`?
Rad51 HR inh: 5; PMI act hi M6P: 2.3*; PMI act: 1.6; Calpain2 inh: 3; WT yeast gro inh: 29; Lmaj promast: 5

Results for Cc1cc(C)c2c(c1)/C(=C/C(=O)c1ccc(Br)s1)C(=O)N2 ?
Rad51 HR inh: 2; PMI act hi M6P: 1.1; PMI act: 1; Calpain2 inh: -9; WT yeast gro inh: 87*; Lmaj promast: 100*

What do the screens show for `CCOC(=O)N1CCC2(CC1)C(C#N)=C(N)Oc1n[nH]c(CSc3ccc(C)cc3)c12`?
Rad51 HR inh: -5; PMI act hi M6P: 0.8; PMI act: 0.8; Calpain2 inh: 91*; WT yeast gro inh: 5; Lmaj promast: 1

What do the screens show for `O=C(CCN1C(=O)C2C3C=CC(C3)C2C1=O)N1CCN(c2ccccn2)CC1` (stereo not drawn)?
Rad51 HR inh: -1; PMI act hi M6P: 1; PMI act: 1; Calpain2 inh: -3; WT yeast gro inh: -6; Lmaj promast: -4

What do the screens show for `NNc1nc(N)c2c(n1)-c1ccccc1CC21CCCC1`?
Rad51 HR inh: 1; PMI act hi M6P: 0.9; PMI act: 0.9; Calpain2 inh: -44; WT yeast gro inh: -2; Lmaj promast: 100*
